Assay results published in paper PMC3776988 (British Journal of Cancer, 2013).
Starred links: 1 amine or outer side, 2 acyl side, 3 side chain; linkers in the order of their positions; H or OH if unused. Positions of bridges follow the written chain, without caps; N, C: chain ends. Non-standard residues stand in square brackets, D forms with d. Residues, ends and D or L forms follow the SMILES beside them. *: point of attachment. X1 = CC[C@H](C)[C@@H](N[*:1])[C@@H](O)CC(=O)O[C@H](C(=O)[C@H](C)C(=O)[*:2])C(C)C; NMeY = CN[C@@H](Cc1ccc(O)cc1)C(=O)O; dNMeL = CN[C@H](CC(C)C)C(=O)O; Pyruvoyl = CC(=O)C(=O)*

Columns and labels:
[1] = system: patients with metastatic/advanced melanoma; settings: cited from earlier work
patients = settings: plitidepsin 1-h weekly schedule; ref Izquierdo et al, 2008; cited from earlier work
[2] = system: patients with advanced malignant melanoma; assay: Phase II stage toxicity; format: in vivo, human; settings: single-agent plitidepsin 3.2 mg m^−2
How it was run: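 Previously untreated adults with advanced melanoma (ECOG PS ⩽2) were randomised without stratification to plitidepsin 3.2 mg m−2 as a 1-h i.v. infusion on days 1, 8 and 15 q4wk. Day-1 dosing could be delayed up to 2 weeks, and day-8/15 doses were skipped if retreatment criteria were unmet. Up to two dose reductions were allowed. Patients receiving ⩾1 infusion were evaluable; AEs were graded by NCI-CTCAE v.3.0.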

Row | SMILES | Responses to single-agent DTIC, % of patients ([1]; generally short lived, ref Falkson et al, 1998, Chapman et al, 1999, Chiarion Sileni et al, 2001, Avril et al, 2004, Bedikian et al, 2006, Schadendorf et al, 2006, Patel et al, 2011) | Response rates reported for single-agent DTIC ([1]; reported range) | Single-agent RD (patients) [mg m^−2] | Febrile neutropenia [2] | Grade 3 ALT increases, % of patients [2] [%] | Omissions because of treatment-related transaminase increases [2] [%] | Patients who skipped at least one plitidepsin infusion [2] [%]
1 | CN(C)/N=N/c1[nH]cnc1C(N)=O [DTIC, Dacarbazine] | 6–15% | 5–15% |  |  |  |  | 
2 | CC[C@H](C)[C@H]1NC(=O)[C@@H](NC(=O)[C@@H](CC(C)C)N(C)C(=O)[C@@H]2CCCN2C(=O)C(C)=O)[C@@H](C)OC(=O)[C@H](Cc2ccc(OC)cc2)N(C)C(=O)[C@@H]2CCCN2C(=O)[C@H](CC(C)C)NC(=O)[C@@H](C)C(=O)[C@H](C(C)C)OC(=O)C[C@@H]1O [Plitidepsin, plitidepsin] (Pyruvoyl-P[dNMeL]T[X1]LP[NMeY](Me); ester 3-C) |  |  | 3.2 | no cases | 10 | 25 | 47
